Measured values reported in ChEMBL document CHEMBL1770105, “Discovery and evaluation of pyrazolo[1,5-a]pyrimidines as neuropeptide Y1 receptor antagonists” (Bioorg Med Chem Lett, 2011).

Tests used:
[1] = molecular target: T1, Neuropeptide Y receptor type 1 (Homo sapiens, UniProt P25929); experiment: Displacement of [125I]-PYY from human recombinant NPY Y1 receptor overexpressed in membrane of Sf9 cells
T1 sequence (P25929 whole entry): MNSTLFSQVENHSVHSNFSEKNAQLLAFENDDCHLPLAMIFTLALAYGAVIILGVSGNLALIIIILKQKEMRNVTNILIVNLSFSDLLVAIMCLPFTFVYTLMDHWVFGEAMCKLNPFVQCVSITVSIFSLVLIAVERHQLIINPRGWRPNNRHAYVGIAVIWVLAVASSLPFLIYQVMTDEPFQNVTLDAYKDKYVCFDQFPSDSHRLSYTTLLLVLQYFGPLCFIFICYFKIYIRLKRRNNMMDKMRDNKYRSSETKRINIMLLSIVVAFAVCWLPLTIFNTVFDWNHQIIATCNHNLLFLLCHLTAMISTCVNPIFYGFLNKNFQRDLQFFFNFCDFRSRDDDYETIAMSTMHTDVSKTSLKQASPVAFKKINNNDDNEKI
Outline: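 Human Y1 receptor: 125I-PYY displacement on Sf9 membranes overexpressing recombinant hY1R. Ki values are single determinations run in triplicate.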

[2] = Ratio of fraction unbound drug level in brain to plasma in Mdr1a/1b knockout mouse to FVB mouse at 5 mg.kg, sc after 0.5 hrs; format: ADME, organism-based
Outline: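 Brain and plasma levels measured in Mdr1a/1b knockout and wild-type FVB mice 0.5 h after a 5 mg/kg sc dose. Brain/plasma ratios calculated from unbound fractions, measured by equilibrium dialysis of brain homogenate and plasma. Result expressed as knockout B/P over FVB B/P.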

[3] = tested on: Rattus norvegicus; experiment: Unbound plasma clearance in Sprague-Dawley rat 1 mg/kg, iv and 3 mg/kg, po; format: ADME, organism-based; settings: in vivo
[4] = molecular target: T1, Neuropeptide Y receptor type 1; experiment: Antagonist activity at NPY Y1 receptor in human SK-N-MC cells assessed as inhibition of NPY-induced calcium mobilization by FLIPR assay; format: functional, cell-based
Outline: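 SK-N-MC neuroblastoma cells plated at 25,000/well 4 days ahead, loaded with Fluo-3 for 1 h in 5% CO2, washed and resuspended in assay buffer (5 mM KCl, 115 mM NaCl, 0.96 mM NaH2PO4, 1 mM MgSO4, 2 mM CaCl2, 5 mM D-glucose) containing test compound.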

[5] = tested on: Rattus norvegicus; experiment: Antihypertensive activity in Sprague-Dawley rat assessed as inhibition of NPY-induced increase in arterial pressure at 3 mg/kg, iv; format: functional; settings: Artery
Outline: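 Overnight-fasted SD rats anesthetized with inactin (100 mg/kg ip), tracheal and femoral arterial/venous cannulae, on a heated pad. Arterial pressure and heart rate recorded every 5 s. NPY given as iv bolus every 15 min. After the third NPY bolus, compound given iv at 3 mg/kg in saline (1 mL/kg), followed by three further NPY injections.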

[6] = Fraction unbound in Sprague-Dawley rat plasma at 1 mg/kg, iv and 3 mg/kg, po; format: ADME, organism-based
[7] = Plasma clearance in Sprague-Dawley rat at 1 mg/kg, iv and 3 mg/kg, po; format: ADME, organism-based
Outline: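 Overnight-fasted, jugular-vein-cannulated SD rats (water ad libitum) dosed by oral gavage (3 mg/kg in 0.5% methyl cellulose, 2 mL/kg, n = 2) or iv via the jugular vein (1.0 mg/kg in 50% PEG, 1 mL/kg, n = 2).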

[8] = Selectivity ratio of NPY Y1 receptor over CRHR
[9] = molecular target: T2, Corticotropin-releasing factor receptor 1 (Homo sapiens, UniProt P34998); experiment: Binding affinity to CRHR
T2 sequence (P34998 whole entry): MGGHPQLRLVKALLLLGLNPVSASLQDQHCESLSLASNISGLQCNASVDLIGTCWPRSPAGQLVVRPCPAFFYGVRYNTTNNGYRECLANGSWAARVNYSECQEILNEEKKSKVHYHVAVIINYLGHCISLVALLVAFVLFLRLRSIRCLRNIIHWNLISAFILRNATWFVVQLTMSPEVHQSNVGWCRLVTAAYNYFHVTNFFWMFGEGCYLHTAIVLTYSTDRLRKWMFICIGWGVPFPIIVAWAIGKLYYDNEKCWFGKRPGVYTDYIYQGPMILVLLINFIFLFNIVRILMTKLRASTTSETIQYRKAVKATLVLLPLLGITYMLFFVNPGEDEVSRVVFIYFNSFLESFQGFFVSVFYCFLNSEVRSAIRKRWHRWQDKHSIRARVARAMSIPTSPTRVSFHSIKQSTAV

Cc1cc(NCCNC2CCCC2)n2nc(C)c(-c3c(Cl)cccc3Cl)c2n1
Ki [1]: 38 nM

Cc1cc(NCCNC2CCOCC2)n2nc(C)c(-c3c(Cl)cccc3Cl)c2n1
Ki [1]: 7 nM

COc1cc(Cl)c(-c2c(C)nn3c(NCCNCC(F)F)cc(C)nc23)c(Cl)c1
Knockout-to-FVB ratio of unbound brain/plasma ratio [2]: 2
Ki [1]: 383 nM

CCOc1cc(Cl)c(-c2c(C)nn3c(NCCNC4CCOCC4)cc(C)nc23)c(Cl)c1
CL [3]: 996 mL/min/kg
IC50 [4]: 15 nM
inhibition in vivo at 3 mg/kg [5]: 47%
fraction unbound [6]: 0.029
Ki [1]: 3 nM
clearance [7]: 28 mL/min/kg

COc1cc(Cl)c(-c2c(C)nn3c(NCCNCCF)cc(C)nc23)c(Cl)c1
Knockout-to-FVB ratio of unbound brain/plasma ratio [2]: 4
Ki [1]: 22 nM

CCN(CCN)c1nc(C)nc2c1c1ccccc1n2-c1c(C)cc(C)cc1C
Ratio [8]: 29
Ki [9]: 4470 nM

Cc1cc(C)c(-c2c(C)nn3c(NCCN)cc(C)nc23)c(C)c1
Ki [1]: 2300 nM
Ki [9]: > 10000 nM
